Data set [1] is described as follows: Metabolic stability in rat liver microsomes assessed as parent compound remaining at 1 uM after 30 mins in presence of NADPH by LC/MS/MS analysis. To be noted: read-out: Stability. The format is ADME, Microsome. In short, it runs like this:
(§1)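 Compound at 1 μM final with 0.5 mg/mL microsomal protein in 100 mM phosphate buffer pH 7.4 at 37 °C, started by adding an NADPH-regenerating system. Reactions were quenched with cold acetonitrile at 0 and 30 min and spun down. Supernatant was analysed by LC-MS/MS. The 0-min sample, quenched before NADPH addition, was set as 100%, and percent parent remaining came from peak areas.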

Data set [2] can be described thus: Metabolic stability in human liver microsomes assessed as parent compound remaining at 1 uM after 30 mins in presence of NADPH by LC/MS/MS analysis. The format is ADME, Microsome. To be noted: read-out: Stability. In short, it runs like this: as §1
On the technique in general: Liver microsomes are a subcellular fraction often used to study metabolism.

A short description of data set [3]: Metabolic stability in mouse liver microsomes assessed as parent compound remaining at 1 uM after 30 mins in presence of NADPH by LC/MS/MS analysis. Format: ADME, Microsome. To be noted: read-out: Stability. In short, it runs like this:
as §1

For another data set, the target named is CYP3A4 (Homo sapiens, UniProt P08684). Description: Residual activity of CYP3A4 in human liver microsomes at 10 uM using midazolam 1-hydroxylase as substrate preincubated for 5 mins followed by NADPH addition measured after 15 mins by LC/MS/MS analysis relative to control. To be noted: probe midazolam (1-hydroxylation).
The nature of data set [4]: Metabolic stability in dog liver microsomes assessed as parent compound remaining at 1 uM after 30 mins in presence of NADPH by LC/MS/MS analysis. Format: ADME, Canis lupus familiaris, Microsome. To be noted: read-out: Stability. In short, it runs like this:
as §1

The next data set addresses CYP2C9 (Homo sapiens, UniProt P11712). Description: Residual activity of CYP2C9 in human liver microsomes at 10 uM using tolbutamide 4-hydroxylase as substrate preincubated for 5 mins followed by NADPH addition measured after 15 mins by LC/MS/MS analysis relative to control. To be noted: probe tolbutamide (4-hydroxylation).
For another data set, the target named is CYP2C19 (Homo sapiens, UniProt P33261). Nature of the data set: Residual activity of CYP2C19 in human liver microsomes at 10 uM using S-mephenytoin 4-hydroxylase as substrate preincubated for 5 mins followed by NADPH addition measured after 15 mins by LC/MS/MS analysis relative to control. To be noted: probe S-mephenytoin (4-hydroxylation).
Another data set addresses CYP2D6 (Homo sapiens, UniProt P10635). Description: Residual activity of CYP2D6 in human liver microsomes at 10 uM using dextromethorphan O-demethylase as substrate preincubated for 5 mins followed by NADPH addition measured after 15 mins by LC/MS/MS analysis relative to control. Conditions: probe dextromethorphan (O-demethylation).
The target of another data set is T1, CYP1A2 (Homo sapiens, UniProt P05177).
T1 sequence (P05177 whole entry): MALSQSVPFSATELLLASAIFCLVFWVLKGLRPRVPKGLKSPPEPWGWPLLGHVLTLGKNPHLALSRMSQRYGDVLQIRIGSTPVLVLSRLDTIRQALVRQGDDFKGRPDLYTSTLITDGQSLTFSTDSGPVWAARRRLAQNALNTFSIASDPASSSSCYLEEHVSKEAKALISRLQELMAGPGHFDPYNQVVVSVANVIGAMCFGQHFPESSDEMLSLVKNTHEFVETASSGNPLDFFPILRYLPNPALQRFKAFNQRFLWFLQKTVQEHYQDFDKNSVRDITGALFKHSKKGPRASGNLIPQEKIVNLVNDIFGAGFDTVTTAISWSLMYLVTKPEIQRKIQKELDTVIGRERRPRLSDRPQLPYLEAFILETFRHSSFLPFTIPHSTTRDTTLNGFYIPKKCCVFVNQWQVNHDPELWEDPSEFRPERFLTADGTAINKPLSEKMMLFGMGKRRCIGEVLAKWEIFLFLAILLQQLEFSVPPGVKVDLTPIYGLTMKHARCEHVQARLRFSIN
Nature of the data set: Residual activity of CYP1A2 in human liver microsomes at 10 uM using phenacetin O-deethylase as substrate preincubated for 5 mins followed by NADPH addition measured after 15 mins by LC/MS/MS analysis relative to control. To be noted: probe phenacetin (O-deethylation).

A further data set deals with BaF3. Nature of the data set: Antiproliferative activity against mouse BAF3 cells assessed as reduction in cell viability after 72 hrs by MTS assay. Format: cell-based. To be noted: BaF3, 72 h. (Formazan colour is commonly taken as a measure of viable cells.)
Data set [5] concerns the target ALK tyrosine kinase receptor (Homo sapiens, UniProt Q9UM73). Nature of the data set: Inhibition of GST-tagged human ALK cytoplasmic domain (1058 to 1620 residues) expressed in baculovirus expression system using Poly G:T (4:1) as substrate after 30 mins by Z-LYTE assay.

In general, EC50 refers to the concentration needed to bring the measured effect to its halfway point. For orientation: IC50 means the concentration needed to halve the response being measured. Low values mean greater potency in that assay, high ones weaker potency in that assay.

Chain of CYP2D6 (P10635 whole entry): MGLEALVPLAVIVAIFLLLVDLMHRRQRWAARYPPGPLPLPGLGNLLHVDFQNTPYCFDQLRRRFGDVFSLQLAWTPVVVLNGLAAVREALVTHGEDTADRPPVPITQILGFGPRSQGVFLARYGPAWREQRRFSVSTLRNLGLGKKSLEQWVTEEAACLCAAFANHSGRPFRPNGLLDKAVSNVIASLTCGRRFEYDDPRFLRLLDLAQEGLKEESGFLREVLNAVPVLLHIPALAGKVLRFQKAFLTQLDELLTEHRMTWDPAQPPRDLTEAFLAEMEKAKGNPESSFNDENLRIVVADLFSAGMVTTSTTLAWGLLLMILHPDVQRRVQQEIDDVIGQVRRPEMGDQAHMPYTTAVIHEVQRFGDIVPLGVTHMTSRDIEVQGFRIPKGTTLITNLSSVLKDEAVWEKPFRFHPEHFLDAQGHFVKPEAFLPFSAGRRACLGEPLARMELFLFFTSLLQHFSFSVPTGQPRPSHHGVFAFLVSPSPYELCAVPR
Chain of ALK tyrosine kinase receptor (Q9UM73 whole entry, the tested form may be a part): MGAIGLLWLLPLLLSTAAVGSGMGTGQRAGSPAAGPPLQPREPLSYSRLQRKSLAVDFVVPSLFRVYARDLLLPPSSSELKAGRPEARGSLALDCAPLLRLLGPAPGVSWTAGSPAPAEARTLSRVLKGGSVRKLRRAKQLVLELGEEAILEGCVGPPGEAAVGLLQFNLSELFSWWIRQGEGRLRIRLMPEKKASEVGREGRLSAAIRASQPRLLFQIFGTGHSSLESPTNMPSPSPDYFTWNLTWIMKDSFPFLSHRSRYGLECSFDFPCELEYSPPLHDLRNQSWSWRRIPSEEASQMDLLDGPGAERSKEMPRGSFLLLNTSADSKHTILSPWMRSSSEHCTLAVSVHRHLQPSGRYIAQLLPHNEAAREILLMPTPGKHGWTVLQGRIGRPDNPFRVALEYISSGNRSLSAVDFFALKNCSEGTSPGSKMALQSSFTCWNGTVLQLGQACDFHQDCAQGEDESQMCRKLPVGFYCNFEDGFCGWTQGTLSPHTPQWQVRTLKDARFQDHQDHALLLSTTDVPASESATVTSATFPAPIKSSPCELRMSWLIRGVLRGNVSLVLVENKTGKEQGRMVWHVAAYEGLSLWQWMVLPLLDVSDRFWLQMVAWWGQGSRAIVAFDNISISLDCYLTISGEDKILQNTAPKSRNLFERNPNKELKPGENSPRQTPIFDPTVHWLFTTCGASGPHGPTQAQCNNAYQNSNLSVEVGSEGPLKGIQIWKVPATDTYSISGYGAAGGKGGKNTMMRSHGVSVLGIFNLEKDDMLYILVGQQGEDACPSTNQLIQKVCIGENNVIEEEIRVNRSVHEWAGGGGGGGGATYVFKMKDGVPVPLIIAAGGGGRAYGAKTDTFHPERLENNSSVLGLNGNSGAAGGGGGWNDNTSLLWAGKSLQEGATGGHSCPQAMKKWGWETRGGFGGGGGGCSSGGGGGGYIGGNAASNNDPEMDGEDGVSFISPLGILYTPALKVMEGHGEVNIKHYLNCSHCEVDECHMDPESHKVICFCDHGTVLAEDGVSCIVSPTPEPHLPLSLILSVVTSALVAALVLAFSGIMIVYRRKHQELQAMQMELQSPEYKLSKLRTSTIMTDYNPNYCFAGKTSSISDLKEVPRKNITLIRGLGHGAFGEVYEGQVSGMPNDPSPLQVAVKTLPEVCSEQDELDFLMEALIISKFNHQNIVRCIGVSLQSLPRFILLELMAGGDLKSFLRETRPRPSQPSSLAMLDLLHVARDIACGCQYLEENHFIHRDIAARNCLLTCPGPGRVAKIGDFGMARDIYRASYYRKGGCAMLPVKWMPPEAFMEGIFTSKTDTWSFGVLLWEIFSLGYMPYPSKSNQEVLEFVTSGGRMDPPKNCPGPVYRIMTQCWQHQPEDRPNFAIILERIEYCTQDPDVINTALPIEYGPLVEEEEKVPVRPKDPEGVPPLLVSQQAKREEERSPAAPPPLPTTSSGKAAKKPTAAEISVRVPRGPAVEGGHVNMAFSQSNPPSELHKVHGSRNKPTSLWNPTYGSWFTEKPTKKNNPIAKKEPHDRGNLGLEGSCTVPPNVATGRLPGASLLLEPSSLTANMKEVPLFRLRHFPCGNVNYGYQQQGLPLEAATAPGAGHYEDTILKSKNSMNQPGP
Chain of CYP2C9 (P11712 whole entry): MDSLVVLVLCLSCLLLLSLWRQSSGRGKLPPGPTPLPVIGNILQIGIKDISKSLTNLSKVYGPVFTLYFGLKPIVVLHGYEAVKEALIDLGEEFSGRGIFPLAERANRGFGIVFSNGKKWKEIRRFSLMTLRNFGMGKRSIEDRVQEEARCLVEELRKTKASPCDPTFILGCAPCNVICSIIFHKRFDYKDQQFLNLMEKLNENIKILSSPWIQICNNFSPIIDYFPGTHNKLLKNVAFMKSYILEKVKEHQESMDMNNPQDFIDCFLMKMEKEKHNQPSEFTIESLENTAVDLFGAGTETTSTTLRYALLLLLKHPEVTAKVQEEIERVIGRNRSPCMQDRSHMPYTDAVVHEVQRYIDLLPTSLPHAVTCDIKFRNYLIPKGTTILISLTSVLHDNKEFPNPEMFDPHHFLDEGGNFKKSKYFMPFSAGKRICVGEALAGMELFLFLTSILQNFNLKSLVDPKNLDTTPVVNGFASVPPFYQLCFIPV
Chain of CYP2C19 (P33261 whole entry): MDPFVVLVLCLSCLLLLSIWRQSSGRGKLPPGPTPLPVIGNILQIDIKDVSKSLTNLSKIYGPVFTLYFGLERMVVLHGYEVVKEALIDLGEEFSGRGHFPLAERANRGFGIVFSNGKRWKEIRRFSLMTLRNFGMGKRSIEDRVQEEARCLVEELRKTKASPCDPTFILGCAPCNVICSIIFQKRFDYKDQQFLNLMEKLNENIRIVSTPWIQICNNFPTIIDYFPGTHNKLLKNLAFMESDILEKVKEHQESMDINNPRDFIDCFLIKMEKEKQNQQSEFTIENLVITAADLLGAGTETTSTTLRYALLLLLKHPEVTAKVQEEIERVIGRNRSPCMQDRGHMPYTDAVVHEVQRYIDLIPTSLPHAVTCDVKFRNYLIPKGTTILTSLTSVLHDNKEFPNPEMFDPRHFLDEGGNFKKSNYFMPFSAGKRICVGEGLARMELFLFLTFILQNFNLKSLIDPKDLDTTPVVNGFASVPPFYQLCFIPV
Chain of CYP3A4 (P08684 whole entry): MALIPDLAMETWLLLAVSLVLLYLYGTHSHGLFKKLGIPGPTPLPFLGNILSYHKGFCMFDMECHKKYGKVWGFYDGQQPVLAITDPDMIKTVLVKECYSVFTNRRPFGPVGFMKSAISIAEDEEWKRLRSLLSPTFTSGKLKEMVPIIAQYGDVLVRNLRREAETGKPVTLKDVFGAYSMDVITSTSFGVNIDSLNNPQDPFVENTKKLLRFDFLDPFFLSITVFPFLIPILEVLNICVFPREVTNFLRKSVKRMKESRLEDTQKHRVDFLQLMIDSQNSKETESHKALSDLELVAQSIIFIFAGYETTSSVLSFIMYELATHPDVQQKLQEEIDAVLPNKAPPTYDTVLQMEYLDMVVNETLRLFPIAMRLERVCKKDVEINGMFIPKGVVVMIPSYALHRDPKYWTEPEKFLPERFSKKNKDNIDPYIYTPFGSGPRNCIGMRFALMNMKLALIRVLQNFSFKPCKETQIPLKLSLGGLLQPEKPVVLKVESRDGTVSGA

Regarding `C=CC(=O)Nc1cc(Nc2ncc(F)c(Nc3ccccc3S(=O)(=O)C(C)C)n2)c(OC)cc1N(C)CCN(C)C`, the remaining at 0.5 h, 1 µM was 11% in [1], 26% in [2], 15% in [3] and 27% in [4]. Besides, the Activity at […], 10 µM was 51% at CYP3A4; 94% on CYP2C9; 93% on CYP2C19; 95% at CYP2D6; 91% on CYP1A2. In addition, the EC50 with BaF3 was greater than 5 µM.

As for `C=CC(=O)Nc1cc(Nc2ncc(I)c(Nc3ccccc3S(=O)(=O)N(C)C)n2)c(OC)cc1N(C)CCN(C)C`, the remaining at 0.5 h, 1 µM in data set [1] is 12%; in data set [2] it was 13%; in [3], 12%; in [4], 35%. For the same compound, the Activity at […], 10 µM at CYP3A4 was determined as 54%; at CYP2C9, 85%; at CYP2C19 it was 67%; at CYP2D6, 93%; on CYP1A2 it was 79%.

Consider `C=CC(=O)Nc1cc(Nc2ncc(I)c(Nc3ccccc3S(=O)(=O)C(C)C)n2)c(OC)cc1N(C)CCN(C)C`, for which the remaining at 0.5 h, 1 µM stood at 14% in [1], 14% in data set [2], 10% in data set [3] and 19% in data set [4]. The Activity at […], 10 µM on CYP3A4 came out at 47%; at CYP2C9, 88%; on CYP2C19 it was 86%; at CYP2D6, 82%; at CYP1A2, 81%. The EC50 with BaF3 is greater than 5 µM.

For `C=CC(=O)Nc1cc(Nc2ncc(F)c(Nc3ccccc3S(=O)(=O)N(C)C)n2)c(OC)cc1N(C)CCN(C)C`, the remaining at 0.5 h, 1 µM in data set [1] amounted to 7%; in data set [2], 9%; in data set [3], 10%; in data set [4], 33%. The Activity at […], 10 µM on CYP3A4 was 71%; at CYP2C9, 88%; on CYP2C19, 91%; on CYP2D6, greater than 100%; on CYP1A2, greater than 100%.

Take `C=CC(=O)Nc1cccc(Oc2nc(Nc3ccc(N4CCN(C)CC4)cc3OC)ncc2Cl)c1`: the 50% inhibitory concentration (IC50) in [5] amounted to 990 nM. Also, the EC50 with BaF3 was greater than 5 µM.

As to `C=CC(=O)Nc1cc(Nc2nccc(-c3cn(C)c4ccccc34)n2)c(OC)cc1N(C)CCN(C)C` [OSIMERTINIB], the IC50 in [5] is 177 nM. For the same compound, the EC50 with BaF3 is greater than 5 µM.

Take `C=CC(=O)Nc1cc(Nc2nccc(Nc3ccccc3S(=O)(=O)C(C)C)n2)c(OC)cc1N(C)CCN(C)C`: the remaining at 0.5 h, 1 µM in data set [1] came out at 22%; in [2], 5%; in data set [3], 8%; in data set [4], 48%. Moreover, the Activity at […], 10 µM on CYP3A4 was determined as 40%; at CYP2C9, 90%; at CYP2C19, 87%; on CYP2D6, 67%; on CYP1A2, 80%. Also, the half-maximal effective concentration (EC50) with BaF3 is greater than 5 µM.

As to `C=CC(=O)Nc1cc(Nc2nccc(Nc3ccccc3S(=O)(=O)N(C)C)n2)c(OC)cc1N(C)CCN(C)C`, the remaining at 0.5 h, 1 µM in data set [1] came out at 6%; in data set [2], 10%; in data set [3], 5%; in data set [4] it was 50%. Also, the Activity at […], 10 µM on CYP3A4 was found to be 56%; on CYP2C9 it was 88%; at CYP2C19, 85%; on CYP2D6, 79%; at CYP1A2, 82%. The concentration for a half-maximal effect (EC50) in the data set on BaF3 is greater than 5 µM.

In the case of `C=CC(=O)Nc1cc(Nc2ncc(I)c(Nc3ccccc3P(C)(C)=O)n2)c(OC)cc1N(C)CCN(C)C`, the remaining at 0.5 h, 1 µM in data set [1] is 81%; in [2] it was 65%; in [3], 57%; in data set [4] it was 93%. In addition, the Activity at […], 10 µM at CYP3A4 is 88%; on CYP2C9 it was greater than 100%; at CYP2C19, 99%; on CYP2D6, 80%; at CYP1A2, 91%. Further, the concentration giving a half-maximal response (EC50) in the data set with BaF3 is greater than 5 µM.

`C=CC(=O)Nc1cc(Nc2nccc(Nc3ccccc3P(C)(C)=O)n2)c(OC)cc1N(C)CCN(C)C`: the remaining at 0.5 h, 1 µM came to 78% in [1], 70% in data set [2], 76% in data set [3] and 73% in data set [4]. Also, the Activity at […], 10 µM at CYP3A4 was 89%; on CYP2C9, 90%; on CYP2C19, greater than 100%; on CYP2D6, 87%; at CYP1A2, 84%. This compound returned a half-maximal inhibitory concentration (IC50) in [5] of 695 nM. In addition, the EC50 in the data set with BaF3 was greater than 5 µM.

On to `C=CC(=O)Nc1cc(Nc2ncc(F)c(Nc3ccccc3P(C)(C)=O)n2)c(OC)cc1N(C)CCN(C)C`, for which the remaining at 0.5 h, 1 µM in data set [1] stood at 87%; in [2], 84%; in data set [3], 80%; in data set [4], 87%. The Activity at […], 10 µM on CYP3A4, on CYP2C9, at CYP2C19, at CYP2D6 and at CYP1A2 was greater than 100% each time. For the same compound, the EC50 with BaF3 was greater than 5 µM.

As for `C=CC(=O)Nc1cc(Nc2ncc(Cl)c(Nc3ccccc3S(=O)(=O)N(C)C)n2)c(OC)cc1N(C)CCN(C)C`, the remaining at 0.5 h, 1 µM is 13% in data set [1], 11% in data set [2], 23% in data set [3] and 31% in [4]. Further, the Activity at […], 10 µM stood at 39% on CYP3A4; 59% on CYP2C9; 75% at CYP2C19; 88% on CYP2D6; 87% at CYP1A2.

As to `C=CC(=O)Nc1cc(Nc2ncc(Cl)c(Nc3ccccc3P(C)(C)=O)n2)c(OC)cc1N(C)CCN(C)C`, the remaining at 0.5 h, 1 µM in data set [1] is 76%; in data set [2], 61%; in data set [3], 66%; in [4] it was 77%. The Activity at […], 10 µM at CYP3A4 is 91%; at CYP2C9 it was greater than 100%; on CYP2C19, 98%; at CYP2D6 it was 85%; on CYP1A2 it was 93%. Further, the concentration for a half-maximal effect (EC50) in the data set with BaF3 is greater than 5 µM.

Regarding `Cc1cc(Nc2ncc(Cl)c(Nc3ccccc3S(=O)(=O)C(C)C)n2)c(OC(C)C)cc1C1CCNCC1` [CERITINIB], the EC50 with BaF3 was greater than 5 µM.
